PLC-beta3 inh = human PLC-beta3 inhibitors, primary screen, biochemical, fluorescence; 1-phosphatidylinositol 4,5-bisphosphate phosphodiesterase beta-3 (Homo sapiens), Q01970; Purified PLC-beta3, fluorogenic substrate; inhibition, % at 12.2 µM; 370,000 tested, 0.18% active; AID 720704, 2013; in the data active = inhibition above about 11%;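 note: 0% = median of compound wells on plate and 100% = full blocker control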
FID counter = compounds displacing fluorescent DNA intercalator, primary screen, artefact control for HCV NS3 helicase inhibitor project, biochemical, FID fluorescence; DNA fluorescent intercalator displacement; inhibition, % at 7.9 µM; 290,000 tested, 0.17% active; in the data active = inhibition above about 37%;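 note: 0% = vehicle and 100% = reference compound; higher means more ethidium bromide displaced from hairpin DNA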
Tn7 DDE FP = inhibitors of Tn7 peptide binding to fibrin DD(E), primary screen, biochemical, fluorescence polarization, human fibrin, Tn7 probe; Fibrinogen beta chain (Homo sapiens), P02675; FP displacement of FITC-Tn7 peptide from fibrin DD(E); 0% = median of compound wells per plate; inhibition, % at 8.3 µM; 370,000 tested, 0.13% active; AID 720508, 2013;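 active = inhibition above the mean of compounds falling within the control limits plus 3 SD of them, cut at about 14% in these data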;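 note: 0% = plate median of compound wells and 100% = 10 µM Aha-Tn7 peptide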
Target sequence (P02675 whole entry, looked up): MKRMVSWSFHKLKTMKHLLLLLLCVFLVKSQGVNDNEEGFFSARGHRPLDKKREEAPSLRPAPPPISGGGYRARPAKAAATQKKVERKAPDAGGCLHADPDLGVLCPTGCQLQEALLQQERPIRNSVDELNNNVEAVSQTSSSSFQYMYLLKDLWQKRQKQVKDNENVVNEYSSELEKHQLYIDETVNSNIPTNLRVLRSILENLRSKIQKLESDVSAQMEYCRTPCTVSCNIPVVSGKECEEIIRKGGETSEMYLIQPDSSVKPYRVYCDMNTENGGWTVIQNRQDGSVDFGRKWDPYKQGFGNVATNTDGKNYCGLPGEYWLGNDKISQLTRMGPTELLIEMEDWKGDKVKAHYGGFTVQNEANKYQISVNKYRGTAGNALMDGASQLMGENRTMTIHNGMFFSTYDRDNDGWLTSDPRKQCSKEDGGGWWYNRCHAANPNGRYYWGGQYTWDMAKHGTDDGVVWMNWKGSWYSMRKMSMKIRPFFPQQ
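Also added: labelled Tn7 tracer, 0.1 µM; Assay system: human fibrin DD(E) protein; Amount: 2 µM fibrin DD(E); Schedule: 10 min compound pre-incubation, 3 h probe incubation at room temperature; Repeats: one replicate per compound; Read-out basis: percent inhibition; Measured by: fluorescence polarization of the labelled Tn7 tracer.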
PLC-gamma1 inh = PLC-gamma1 enzyme inhibitors, primary screen, biochemical, fluorescence, purified enzyme; 1-phosphatidylinositol 4,5-bisphosphate phosphodiesterase gamma-1 (Homo sapiens), P19174; 370,000 tested, 0.84% active; inhibition, % at 12.2 µM; fluorogenic substrate
Tn6 DDE FP = inhibitors of Tn6 peptide binding to fibrin DD(E), primary screen, biochemical, fluorescence polarization, human fibrin, Tn6 probe. Fibrinogen beta chain (Homo sapiens), P02675. Fibrin DD(E) TRITC-Tn6 fluorescence polarization displacement. inhibition, % at 8.3 µM. 370,000 tested, 0.21% active;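 active = inhibition above a per-campaign cutoff: mean of compounds within control limits plus 3 SD, cut at about 15% in these data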;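 note: 0% = median of all compound wells on the plate and 100% = blocking peptide control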
PLCgamma1 ctr = PLC-gamma1 enzyme inhibitors, counter-screen for PLC-beta3 inhibitor project, biochemical, fluorescence | shares compounds with PLC-gamma1 inh | purified PLC-gamma1, fluorogenic substrate | inhibition, % at 12.3 µM | 3,300 tested, 3.1% active | AID 743258, 2014
PLCb3 confirm = PLC-beta3 inhibitor confirmation, biochemical, fluorescence, purified enzyme; shares compounds with PLC-gamma1 inh; fluorogenic substrate fluorescence; inhibition, % at 12.3 µM; 3,300 tested, 1% active; in the data active = inhibition above about 11%
* = called active by the depositor; / = no result shown. Rows were chosen to be rich in hits. Some 1.4% of all compounds tested hit in one or more screens of this group. Cut-off read from the data, not from the text of the source, unless noted: active = inhibition above about 9.5%; inactive = the rest.

SMILES | PLC-beta3 inh | FID counter | Tn7 DDE FP | PLC-gamma1 inh | Tn6 DDE FP | PLCgamma1 ctr | PLCb3 confirm
CCn1c(COc2ccc3c(c2)OCO3)nnc1SCC(=O)c1ccccc1 | 2 | -8 | 2 | 2 | -3 | / | /
CC(NS(=O)(=O)c1ccccc1)C1COc2ccccc2O1 (configuration not stated) | -3 | -2 | 13 | -1 | 5 | / | /
CC(c1nnc(SCn2nnc3ccccc3c2=O)n1-c1ccc(Cl)cc1)N(C)C (configuration not stated) | 12* | -17 | 0 | 3 | 1 | -3 | 2
CC(C)c1ccc(NC(=O)c2cccc(NC3=NC4CS(=O)(=O)CC4S3)c2)cc1 (configuration not stated) | 0 | -21 | -3 | 9.6* | -7 | 2 | -1
Cc1cc(C)n2c3c(c(C#N)c2n1)CCCC3 | -323 | -6 | 0 | -276 | 10 | / | /
CN1CCC(N[C@@H](Cc2ccccc2)C(=O)NCC(c2ccccc2)c2ccccc2)(C(=O)NC2CCCCC2)CC1 | 9 | / | 1 | 12* | 7 | -1 | 1
CC(C)CCNC(=O)NC(=O)COC(=O)CCN=C1NS(=O)(=O)c2ccccc21 | -2 | -8 | 2 | 11* | 4 | -8 | -1
Fc1ccc(-[n+]2nc(Nc3ccccc3)sc2-c2ccc(OCc3ccccc3)cc2)cc1 | 5 | -14 | -1 | 3 | -4 | / | /
COc1c(O)cc2c(c1O)[C@@H]1O[C@H](CO)[C@@H](O)[C@H](O)[C@H]1OC2=O | -3 | -2 | -1 | 0 | 7 | / | /
COc1ccc2ccccc2c1C1CC(=O)N2CN(C)CSC2=C1C#N (configuration not stated) | 4 | -40 | 8 | 11* | -5 | -8 | -9
Cc1ccc(S(=O)(=O)NC2c3cccc4cccc(c34)C2Sc2n[nH]c(N)n2)cc1 (configuration not stated) | -2 | -12 | 0 | 9.9* | 0 | -3 | -3
O=C(O)c1ccc(NC2=C/C(=N/S(=O)(=O)c3cccs3)c3ccccc3C2=O)cc1 | 7 | / | 5 | 8 | -5 | / | /
CN1OC[C@@H]2CN(C(=O)C(C)(C)C)[C@H](c3cccc(Oc4ccccc4)c3)C[C@@H]21 | 3 | / | -2 | -2 | 2 | / | /
CN(C)c1ccc(NC(=O)C(=O)NCCOc2ccccc2)cc1 | 2 | -2 | -1 | -1 | 0 | / | /
CCCC1/C(=N/O)CC(c2ccccc2)NC1c1ccccc1 (configuration not stated) | 10 | -19 | -12 | 10* | -4 | 4 | 4
O=C(CN1CCN(CCOCCO)CC1)N1c2ccccc2Sc2ccc(Cl)cc21 | / | 19 | / | / | / | / | /
Nc1ccc(-c2c3ccc(=O)cc-3oc3cc(O)ccc23)cc1C(=O)O | -318 | -21 | -6 | -216 | 11 | / | /
Cc1ccc(-c2csc3nc(-c4ccncc4)[nH]c(=O)c23)cc1 | -143 | -4 | 5 | -85 | 4 | / | /
O=C(NCC(c1ccccc1)c1ccccc1)[C@H](Cc1c[nH]c2ccccc12)NC1(C(=O)NC2CCCCC2)CCC1 | 7 | / | -8 | 10* | 1 | -3 | -1
COc1ccc(CNC(=O)[C@H](C)[C@@H]2C[C@@]2(C)[C@@H](NC(=O)OCc2ccccc2)c2ccccc2)cc1OC | 6 | -49 | -5 | 5 | -1 | / | /
O=C(CN1C2CCCC1CC(NC(=O)C1CCCCC1)C2)Nc1ccccc1C(F)(F)F (configuration not stated) | -4 | -25 | 6 | 0 | -2 | / | /
O=C(NCCc1nc2ccccc2n1CCOc1cc(F)ccc1F)C1CCCCC1 | 11* | / | 2 | 11* | 2 | 1 | -17
COc1ccc(NS(=O)(=O)c2cc(NC(=O)c3cccnc3Cl)ccc2N2CCCC2)cc1 | 0 | -22 | -4 | 10* | -9 | 2 | -7
O=C1C(Nc2ccc(O)cc2)=C/C(=N/S(=O)(=O)c2cccs2)c2ccccc21 | 7 | 8 | 3 | 20* | -11 | 29* | 11*
Cc1cc(C)c(S(=O)(=O)N2CCCCC2)c(C)c1N(C)S(=O)(=O)c1ccccc1 | 2 | -22 | -8 | 11* | 5 | -3 | 3
SMILES | PLC-beta3 inh | FID counter | Tn7 DDE FP | PLC-gamma1 inh | Tn6 DDE FP | PLCgamma1 ctr | PLCb3 confirm
Cc1c(-c2ccccc2)nc2ccccc2c1C(=O)NCc1cccs1 | 14* | -8 | 3 | 4 | 2 | -3 | -2
CCCCn1c(-c2nonc2NC(=O)c2ccccc2Cl)nc2ccccc21 | -4 | / | -1 | 12* | 0 | -10 | -7
COc1ccc(C2=Nn3c(nnc3-c3cccnc3)SC2)cc1OC | 2 | / | 3 | -1 | 6 | / | /
O=C(NCc1cccs1)c1cc2c(s1)CCCC2 | 7 | -6 | -7 | 11* | -7 | 0 | 5
Cc1cnc(C(=O)OCC(=O)NC(C)C)cn1 | -4 | 1 | -6 | -1 | -2 | / | /
Cc1nn(-c2ccccc2)nc1-c1nnc(-c2ccc(C(F)(F)F)cc2)o1 | -9 | 1 | 0 | 1 | -2 | / | /
COc1cccc(NC(=O)N2CCN(c3nnnn3-c3ccccc3)CC2)c1 | 5 | -17 | 2 | 10* | -5 | 5 | 0
C=CCOc1ccc(/C(O)=C2/C(=O)C(=O)N(CCCN3CCOCC3)C2c2ccc(OC)cc2)cc1 (configuration not stated) | -2 | -21 | -2 | -2 | -2 | / | /
Cc1cc(C(=O)N2CCN(c3ccc([N+](=O)[O-])cc3)CC2)no1 | 9 | -1 | -5 | 9.5* | -3 | -4 | -3
O=S(=O)(c1cc(O)ccc1O)c1cccc2c(S(=O)(=O)c3cc(O)ccc3O)cccc12 | 6 | / | -5 | 10* | -7 | 8 | 9
O=C(O)C1CCCCC1C(=O)Nc1nccs1 (configuration not stated) | 7 | 0 | 3 | 12* | -6 | -2 | 2
COC(=O)CCC(=O)OC1(C)C(=O)C=C2C=C(C3CC3)N(C3CCCCC3)C=C2C1=O (configuration not stated) | -47 | / | -4 | -27 | -4 | / | /
COc1ccc(C(=O)NN=C(Cc2ccccc2)Cc2ccccc2)cc1OC | -5 | -11 | 4 | 11* | 5 | -5 | -2
